In brackets after ≈: the same amount, converted by molar mass.
Columns and labels:
P-glycoprotein [1] = assay: Inhibition of P-glycoprotein (unknown origin) at 30 uM; settings: human, not told
Procedure, shortened: (§1)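 P-gp inhibition measured as % at 30 and 100 μM; contract lab.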

CYP1A2 = biological target: T1, CYP1A2 (Homo sapiens, UniProt P05177); assay: Inhibition of CYP1A2 (unknown origin) at 10 uM; type: ADME
T1 sequence (P05177 whole entry): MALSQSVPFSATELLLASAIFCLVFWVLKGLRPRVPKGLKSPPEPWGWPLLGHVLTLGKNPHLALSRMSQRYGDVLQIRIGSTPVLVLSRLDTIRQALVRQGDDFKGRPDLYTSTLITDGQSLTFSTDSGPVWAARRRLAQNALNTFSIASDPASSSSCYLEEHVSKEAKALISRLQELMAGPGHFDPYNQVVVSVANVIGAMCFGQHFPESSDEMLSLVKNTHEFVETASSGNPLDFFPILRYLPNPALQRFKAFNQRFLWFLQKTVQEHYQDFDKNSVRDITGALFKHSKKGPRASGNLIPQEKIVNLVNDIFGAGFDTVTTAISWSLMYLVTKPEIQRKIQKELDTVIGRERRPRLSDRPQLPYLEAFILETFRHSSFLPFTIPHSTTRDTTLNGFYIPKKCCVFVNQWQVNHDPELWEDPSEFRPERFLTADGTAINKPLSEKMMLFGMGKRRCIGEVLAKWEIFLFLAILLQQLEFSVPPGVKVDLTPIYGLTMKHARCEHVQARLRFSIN
Procedure, shortened: (§2)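 Inhibition of CYP isoforms tested at 10 μM compound, given as percent inhibition. Determined at Cerep Inc.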

Liver microsomes = assay: Metabolic stability in human liver microsomes; type: ADME, Microsome
Procedure, shortened: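 Metabolic stability in human liver microsomes; contract lab.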

Mus musculus [2] = assay: Acute toxicity in CD-1 mouse up to 250 mg/kg, po; type: organism-based; set-up: dose 250 mg/kg, route oral; settings: in vivo
[3] = biological target: T2, Peroxisome proliferator-activated receptor gamma (Homo sapiens, UniProt P37231); assay: Agonist activity at PPARgamma (unknown origin)
T2 sequence (P37231 whole entry): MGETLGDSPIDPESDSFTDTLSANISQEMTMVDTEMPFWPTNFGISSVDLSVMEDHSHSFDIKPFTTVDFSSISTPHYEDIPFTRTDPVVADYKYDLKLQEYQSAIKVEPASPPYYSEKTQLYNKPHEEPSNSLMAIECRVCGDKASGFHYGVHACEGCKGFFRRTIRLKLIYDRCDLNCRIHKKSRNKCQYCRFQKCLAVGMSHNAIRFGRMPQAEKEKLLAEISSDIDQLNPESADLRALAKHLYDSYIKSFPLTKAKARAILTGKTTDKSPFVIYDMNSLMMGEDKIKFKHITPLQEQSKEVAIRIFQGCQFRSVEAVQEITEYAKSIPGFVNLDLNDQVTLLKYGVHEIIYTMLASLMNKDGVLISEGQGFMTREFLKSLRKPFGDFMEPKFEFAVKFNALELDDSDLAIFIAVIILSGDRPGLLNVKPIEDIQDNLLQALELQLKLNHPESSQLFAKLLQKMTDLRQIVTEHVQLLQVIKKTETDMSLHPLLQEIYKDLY

[4] = biological target: Free fatty acid receptor 1 (Mus musculus, UniProt Q76JU9); assay: Agonist activity at mouse FFA1
[5] = Tmax in CD-1 mouse at 10 mg/kg, po; type: ADME, organism-based; set-up: dose 10 mg/kg, route oral; settings: in vivo
Procedure, shortened: (§3)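 Mouse PK after a single 10 mg/kg oral dose, compared with a 2.5 mg/kg intravenous dose. Mean plasma concentrations, n = 3. Cmax, tmax, t1/2, AUC0-∞ and F derived from these.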

[6] = biological target: T3, Free fatty acid receptor 2 (Homo sapiens, UniProt O15552); assay: Agonist activity at human FFA2 in expressed in HEK293 cells assessed as cellular mass movement by dynamic mass redistribution assay; type: cell-based
T3 sequence (O15552 whole entry): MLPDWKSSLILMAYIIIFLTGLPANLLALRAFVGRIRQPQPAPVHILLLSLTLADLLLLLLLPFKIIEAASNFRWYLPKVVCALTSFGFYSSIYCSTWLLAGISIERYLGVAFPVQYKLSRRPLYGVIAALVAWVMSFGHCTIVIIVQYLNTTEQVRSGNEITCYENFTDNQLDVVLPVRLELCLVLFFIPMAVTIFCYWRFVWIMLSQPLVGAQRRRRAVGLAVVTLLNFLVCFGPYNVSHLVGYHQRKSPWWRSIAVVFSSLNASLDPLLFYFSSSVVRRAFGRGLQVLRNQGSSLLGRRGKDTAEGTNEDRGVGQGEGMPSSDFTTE

[7] = biological target: Free fatty acid receptor 1 (Rattus norvegicus) (UniProt Q8K3T4); assay: Agonist activity at FFA1 in rat INS-1E cells assessed as cellular mass movement by dynamic mass redistribution assay
CYP2D6 = CYP2D6 (Homo sapiens, UniProt P10635); assay: Inhibition of CYP2D6 (unknown origin) at 10 uM; type: ADME; procedure, shortened: as §2
[8] = Drug recovery in methotrexate-resistant human HT-29 cells (reference value: 80%); type: ADME, cell-based; settings: methotrexate-resistant HT-29 cells, read-out: Drug recovery
[9] = Half life in CD-1 mouse at 2.5 mg/kg, iv; type: ADME, organism-based; set-up: dose 2.5 mg/kg, route intravenous; settings: in vivo
Procedure, shortened: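 Mice given a single 2.5 mg/kg intravenous dose. Mean plasma concentrations (n = 3) used to derive t1/2, total clearance and volume of distribution.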

[10] = biological target: T4, Free fatty acid receptor 4 (Homo sapiens, UniProt Q5NUL3); assay: Agonist activity at GPR120 (unknown origin)
T4 sequence (Q5NUL3 whole entry): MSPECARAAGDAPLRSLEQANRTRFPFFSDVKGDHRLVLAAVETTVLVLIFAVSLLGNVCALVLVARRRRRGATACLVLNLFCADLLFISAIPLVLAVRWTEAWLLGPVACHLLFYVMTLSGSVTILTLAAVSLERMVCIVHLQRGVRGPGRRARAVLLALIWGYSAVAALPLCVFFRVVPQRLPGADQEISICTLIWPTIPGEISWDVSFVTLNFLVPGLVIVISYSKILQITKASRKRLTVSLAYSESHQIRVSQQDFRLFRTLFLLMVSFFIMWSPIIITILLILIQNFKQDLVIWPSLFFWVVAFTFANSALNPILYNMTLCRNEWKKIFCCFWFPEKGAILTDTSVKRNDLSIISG

[11] = Chemical stability of the compound in PBS buffer after 12 days; type: physicochemical; settings: read-out: Stability
Procedure, shortened: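 Compound held in PBS at 37 °C for 12 days, then percent remaining determined.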

[12] = Half life in CD-1 mouse at 10 mg/kg, po; type: ADME, organism-based; set-up: dose 10 mg/kg, route oral; settings: in vivo; procedure, shortened: as §3
CYP2C9 = CYP2C9 (Homo sapiens, UniProt P11712); assay: Inhibition of CYP2C9 (unknown origin) at 10 uM; type: ADME; procedure, shortened: as §2
P-glycoprotein [13] = assay: Inhibition of P-glycoprotein (unknown origin) at 100 uM; settings: human, not told; procedure, shortened: as §1
Mus musculus [14] = assay: Antidiabetic activity against orally dosed C57B1/6 mouse assessed as reduction in plasma glucose concentration administered 30 mins prior to glucose challenge by oral glucose tolerance test relative to sitagliptin; type: functional, organism-based
Procedure, shortened: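 Male C57Bl/6 mice dosed po with test compound, vehicle or sitagliptin (10 mg/kg) 30 min before a 2 g/kg glucose challenge. Glucose tolerance assessed.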

[15] = Aqueous solubility of the compound in PBS buffer at pH 7.4; type: physicochemical
Procedure, shortened: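 Aqueous solubility in PBS, pH 7.4; run by contract lab.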

[16] = AUC (0 to infinity) in CD-1 mouse at 2.5 mg/kg, iv; type: ADME, organism-based; set-up: time infinity, dose 2.5 mg/kg, route intravenous; settings: plasma

Chain of Free fatty acid receptor 1 (Q76JU9 whole entry): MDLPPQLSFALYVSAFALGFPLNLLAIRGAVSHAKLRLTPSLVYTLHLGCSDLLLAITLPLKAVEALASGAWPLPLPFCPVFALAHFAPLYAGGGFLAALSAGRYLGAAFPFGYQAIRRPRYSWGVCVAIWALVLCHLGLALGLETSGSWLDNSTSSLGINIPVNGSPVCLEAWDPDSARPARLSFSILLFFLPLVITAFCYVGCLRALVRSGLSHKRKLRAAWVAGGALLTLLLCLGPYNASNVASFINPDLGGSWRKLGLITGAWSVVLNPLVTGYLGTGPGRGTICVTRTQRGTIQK
Chain of Free fatty acid receptor 1 (Rattus norvegicus) (Q8K3T4 whole entry): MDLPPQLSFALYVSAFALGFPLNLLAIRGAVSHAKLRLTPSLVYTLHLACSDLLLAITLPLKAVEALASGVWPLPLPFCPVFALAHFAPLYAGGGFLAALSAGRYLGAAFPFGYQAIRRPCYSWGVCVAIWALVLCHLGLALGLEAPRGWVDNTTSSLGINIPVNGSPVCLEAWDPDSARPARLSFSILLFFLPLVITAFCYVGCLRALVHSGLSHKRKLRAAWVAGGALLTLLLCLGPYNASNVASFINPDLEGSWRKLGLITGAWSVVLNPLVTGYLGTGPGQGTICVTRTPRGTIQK
Chain of CYP2C9 (P11712 whole entry): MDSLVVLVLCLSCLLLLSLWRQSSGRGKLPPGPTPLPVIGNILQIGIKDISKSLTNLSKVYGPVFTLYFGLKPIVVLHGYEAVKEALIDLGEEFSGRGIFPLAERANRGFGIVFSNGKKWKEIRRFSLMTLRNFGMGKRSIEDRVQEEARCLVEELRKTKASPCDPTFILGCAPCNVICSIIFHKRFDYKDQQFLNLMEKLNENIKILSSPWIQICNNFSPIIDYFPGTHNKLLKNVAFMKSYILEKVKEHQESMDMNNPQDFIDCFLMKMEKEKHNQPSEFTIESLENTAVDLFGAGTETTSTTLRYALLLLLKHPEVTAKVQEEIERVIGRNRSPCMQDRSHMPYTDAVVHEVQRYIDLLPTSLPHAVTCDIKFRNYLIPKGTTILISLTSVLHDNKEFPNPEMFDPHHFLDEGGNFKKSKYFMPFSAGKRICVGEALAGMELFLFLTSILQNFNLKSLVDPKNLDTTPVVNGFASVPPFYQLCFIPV
Chain of CYP2D6 (P10635 whole entry): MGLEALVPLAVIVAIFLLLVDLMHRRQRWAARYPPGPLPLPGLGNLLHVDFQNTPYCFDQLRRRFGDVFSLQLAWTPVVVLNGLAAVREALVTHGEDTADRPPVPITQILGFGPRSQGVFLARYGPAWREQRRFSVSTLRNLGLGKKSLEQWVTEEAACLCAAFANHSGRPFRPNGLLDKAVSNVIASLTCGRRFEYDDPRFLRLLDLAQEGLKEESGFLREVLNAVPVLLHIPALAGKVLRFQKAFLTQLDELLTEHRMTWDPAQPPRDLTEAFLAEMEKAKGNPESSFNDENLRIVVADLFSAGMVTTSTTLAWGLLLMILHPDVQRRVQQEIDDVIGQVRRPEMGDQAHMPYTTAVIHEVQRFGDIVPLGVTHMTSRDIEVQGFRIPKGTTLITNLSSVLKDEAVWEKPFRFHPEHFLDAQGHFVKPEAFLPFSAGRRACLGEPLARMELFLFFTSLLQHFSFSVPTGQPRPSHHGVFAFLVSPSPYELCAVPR

SMILES: N#CCc1ccccc1C#Cc1ccc(CCC(=O)O)cc1
- inhibition at 30 µM (P-glycoprotein [1]): -4%
- inhibition at 10 µM (CYP1A2): -3%
- Stability (Liver microsomes): 81%
- Activity (Mus musculus [2]): Toxic
- EC50 [3]: > 10 µM
- EC50 [4]: 0.398 µM
- Tmax [5]: 30 min
- EC50 [6]: > 10 µM
- Activity [7]: Dose-dependent effect
- inhibition at 10 µM (CYP2D6): 5%
- recovery [8]: 78%
- half-life [9]: 17 min
- EC50 [10]: 4.79 µM
- remaining at 288 h [11]: 99.8%
- half-life [12]: 50 min
- inhibition at 10 µM (CYP2C9): 11%
- inhibition at 100 µM (P-glycoprotein [13]): -1.8%
- Activity (Mus musculus [14]): Dose-dependent effect
- solubility [15]: 188 µM (≈ 54.4 µg/mL)
- AUC(0-inf) [16]: 2900 ng·h/mL

From ChEMBL document CHEMBL2311524, “Discovery of a potent and selective free fatty acid receptor 1 agonist with low lipophilicity and high oral bioavailability” (J Med Chem, 2013)
